PKA-R1A activ: activators of PKA-R1A complex. PKA-R1A dissociation, Cy5-IP20 fluorescence polarization; scaled: DMSO 0%, 113 µM cGMP 100%. activation, % at 11.4 µM. 0.083% of 340,000 active. AID 504707;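 active = percent activation above the mean of all tested compounds plus 3 SD, cut at about 19% in these data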;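 note: higher means more PKAc released from R1A so a rise in polarization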
IMP-1 inh: blocks Pseudomonas aeruginosa IMP-1 metallo-beta-lactamase. 0.45% of 290,000 active. inhibition, % at 5.6 µM. AID 1556. purified IMP-1, nitrocefin hydrolysis, epi-absorbance fluorescence;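 active = inhibition above the mean plus 3 SD of all compounds in the same screening run, cut at about 4.5% in these data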;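 note: 0% = IMP-1 with DMSO and 100% = DMSO wells lacking enzyme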
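Test system: recombinant IMP-1 enzyme, purified / Medium: HEPES buffer pH 7.1 with ZnSO4 and Brij 35 / Doses: single dose, 5.6 µM / Times: 25 °C, 15 min preincubation, 25 min reaction / Detection: Epi-absorbance via hydrolysed-nitrocefin quenching of white-plate fluorescence, 480/530 nm, EDTA stop / Evaluation: percent inhibition from optical density relative to buffer-blank wells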
MsrA inhibitor: inhibits bovine methionine sulfoxide reductase A; purified bovine MsrA, absorbance read-out; 0.75% of 360,000 active; inhibition, % at 15.5 µM;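 note: 0% = vehicle wells with enzyme and 100% = reference inhibitor wells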
MsrA act: bovine methionine sulfoxide reductase A activation; purified bovine MsrA, absorbance read-out; activation, % at 10.6 µM; 0.3% of 360,000 active; in the data active = activation above about 7.5%;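 note: 0% = vehicle and 100% = reference activator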
VIM-2 inh: blocks Pseudomonas aeruginosa VIM-2 metallo-beta-lactamase; AID 1527; purified VIM-2, nitrocefin hydrolysis, epi-absorbance fluorescence; inhibition, % at 5.6 µM; 0.89% of 290,000 active;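 active = inhibition above the mean of all tested compounds plus 3 SD, cutoff set per screening run, cut at about 7.5% in these data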;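 note: red hydrolysis product quenches plate fluorescence so inhibitors raise well fluorescence; 0% = enzyme with DMSO and 100% = DMSO without enzyme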
PKA-R2B activ: PKA-R2B complex activation | P22694+P31323 | PKA-R2B holoenzyme dissociation, Cy5-IP20 fluorescence polarization; R2B truncated from residue 108, S112A mutant; 0% DMSO only, 100% 113 µM cGMP | activation, % at 11.4 µM | 0.079% of 340,000 active | AID 504700;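 active = activation above a cutoff set at the mean over all compounds plus 3 SD, cut at about 18% in these data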;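 note: higher means more holoenzyme dissociation and a rise in polarization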
Target sequence (P31323 whole entry, looked up, other chains not shown, the tested form may be a part): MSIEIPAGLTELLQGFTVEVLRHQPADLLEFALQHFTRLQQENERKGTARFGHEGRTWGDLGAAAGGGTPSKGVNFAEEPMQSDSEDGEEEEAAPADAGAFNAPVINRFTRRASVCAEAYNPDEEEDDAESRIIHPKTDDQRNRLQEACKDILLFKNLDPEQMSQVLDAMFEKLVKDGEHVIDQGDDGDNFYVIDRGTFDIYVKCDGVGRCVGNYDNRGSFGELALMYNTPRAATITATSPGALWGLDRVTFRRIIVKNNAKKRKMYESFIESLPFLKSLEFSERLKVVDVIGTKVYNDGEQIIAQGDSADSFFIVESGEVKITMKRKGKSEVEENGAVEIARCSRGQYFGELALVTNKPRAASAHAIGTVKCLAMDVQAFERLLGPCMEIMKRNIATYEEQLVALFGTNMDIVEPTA
MsrA inh confirm: confirmation of bovine MsrA inhibitors | shares compounds with MsrA inhibitor | purified bovine MsrA, absorbance read-out | inhibition, % at 15.5 µM | 41% of 2,300 active | AID 651822;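 note: coupled to thioredoxin reductase with NADPH and selenocystamine and DMSO as substrate; 0% = vehicle only and 100% = full effect of reference inhibitor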
* hit, by the source's call; / = no result shown. A selection: hits, their analogues and other compounds. The true share with any hit is near 2.1%. Cut-off read from the data, not from the text of the source, unless noted: active = inhibition above about 4.5%; inactive = the rest.

SMILES	PKA-R1A activ	IMP-1 inh	MsrA inhibitor	MsrA act	VIM-2 inh	PKA-R2B activ	MsrA inh confirm
Cc1cccc(N(CC(=O)NCCSCc2ccco2)S(=O)(=O)c2ccccc2)c1	-3.6	-2.0	-1.6	-2.6	0.9	-6.3	/
O=C(CCCn1nnnc1CN1CCOCC1)N1CCC(c2ccccc2Cl)C1 (stereo unspecified)	-1.8	-4.3	0.6	-2.4	-1.0	-5.8	/
CC1(C)CC(N2CCN(c3ccccc3)CC2)=CC(=[N+]2CCCC2)C1	-8.6	0.7	5.5*	-5.2	0.1	-3.0	5.0*
CSc1ccc(/C=N/Nc2nc(C)cc(=O)[nH]2)cc1	-5.1	-4.0	4.9*	-5.3	1.8	0.2	3.6
COc1ccc(/C=N/N=C2\SC(CC(=O)O)C(=O)N2c2ccccc2)c(OC)c1 (stereo unspecified)	0.6	-2.2	4.7*	-6.2	-1.9	-1.5	6.1*
COc1cc(/C=N/N=C2/C(=O)Nc3ccccc32)ccc1O	-20.6	-1.1	4.9*	-4.9	-4.2	-8.8	1.8
C=CCn1c(-c2cccc(Cl)c2)n[nH]c1=S	-0.1	-4.4	-0.4	0.2	-1.2	3.6	/
COc1ccc(NC(=O)/C=C2\SC(=O)NC2=O)cc1	6.2	-0.9	4.8*	-4.7	-2.1	5.0	2.9
COc1cccc(N=c2oc3c(C)ncc(CO)c3cc2C(=O)Nc2ccccc2OC)c1	/	-2.3	/	/	-2.8	/	/
C=CCN1C(=O)c2[nH]nc(-c3ccccc3)c2C1c1ccc(C)cc1 (stereo unspecified)	/	/	1.7	/	/	/	/
O=C(NC1CC1)c1ccc2nc([C@@H]3O[C@H](CO)[C@H](O)[C@H](O)[C@H]3O)[nH]c2c1	/	/	1.4	-10.1	/	/	/
COc1cc(/C=N/Nc2ccc(S(N)(=O)=O)cc2)cc(OC)c1OC	-14.4	-2.4	5.6*	-1.8	-3.7	-3.8	6.3*
S=c1[nH]nc(C2CCCCC2)n1/N=C/c1ccccc1Cl	-6.2	0.4	15.1*	-2.4	-1.0	0.0	11.8*
NC(=S)N/N=C/c1c[nH]c2ccccc12	6.5	-3.2	6.5*	-0.5	-3.1	-3.1	3.0
CC1(C)CC(N2CCCC2)=CC(=[N+]2CCCCCC2)C1	1.2	-0.3	6.7*	-10.1	1.8	-4.3	4.9*
Cn1cnc([N+](=O)[O-])c1Sc1nc(N)nc2c1ncn2C1CC(O)C(CO)O1 (stereo unspecified)	-3.7	/	5.5*	-1.3	/	-2.9	3.1
CCOc1ccc2noc3c2c1C(=O)c1ccccc1-3	4.3	-0.4	-0.9	0.2	2.7	-2.0	/
CN(C)c1ccc(/C=N/NC(=O)Cn2nnc3ccccc32)cc1	-6.8	-1.4	5.1*	-5.5	-0.7	-4.5	4.7*
COC(=O)C1CC(Cl)CN1c1ncc(C(F)(F)F)cc1Cl (stereo unspecified)	-0.3	-5.6	5.1*	-5.1	-4.2	1.8	0.5
Cc1cc(C(=O)N/N=C/C=C/c2ccccc2)c(C)o1	-4.2	-0.7	4.7*	-4.9	-4.3	3.8	3.9
CCCCOc1ccc(C2=CSC3=NCCN23)cc1[N+](=O)[O-]	-13.8	-3.0	0.4	-1.9	-0.5	-7.7	/
O=C(O)COc1ccccc1/C=N/NC(=O)/C(=C\c1ccc2c(c1)OCO2)NC(=O)c1ccccc1	-7.0	-2.6	5.5*	-6.3	-4.1	-0.2	4.3
COc1ccccc1Cc1c(C2CCCCC2)nc2c(C)cc(Br)cn12	/	/	1.2	/	/	/	/
COc1ccc(/C=C2/SC(=O)N(CCNC(=O)C3CC(=O)N(Cc4ccccc4)C3)C2=O)cc1 (stereo unspecified)	-7.3	/	2.8	-1.2	/	-4.2	/
COc1ccc(-n2c(/C=C(\C)O)nc(=O)c3c(C)cc(C)nc32)cc1	-2.5	-2.4	5.8*	-4.5	0.9	3.3	4.0
SMILES	PKA-R1A activ	IMP-1 inh	MsrA inhibitor	MsrA act	VIM-2 inh	PKA-R2B activ	MsrA inh confirm
CCCN1C(=O)/C(=C2\SC(N3CCCCC3)=NC2=O)c2ccccc21	-11.0	-2.3	-0.1	-0.1	-1.6	1.4	/
CCCCCC(=O)Nc1nc(C)c(-c2csc(Nc3cc(OC)ccc3OC)n2)s1	0.0	-2.1	-0.2	-1.0	-1.3	-7.6	/
O=C(c1ccc2n[nH]nc2c1)N1CCN(c2ccc(C(F)(F)F)cn2)CC1	-2.8	/	0.6	0.6	/	-1.6	/
COc1ccc(C(=O)N/N=C/c2ccc(SC)cc2)cc1	-6.6	-0.9	5.2*	-5.6	-3.3	-3.2	5.9*
COc1ccccc1NS(=O)(=O)c1ccc(N/N=C(\C)C(C)C)c([N+](=O)[O-])c1	5.7	-0.2	9.2*	/	-3.7	-0.5	3.9
CS(=O)(=O)c1ccc2nc(NC(=O)c3ccc(S(=O)(=O)NCC4CCCO4)cc3)sc2c1 (stereo unspecified)	12.5	-0.6	5.0*	-3.0	-1.9	-0.2	3.6
Cc1ccc(OCC(=O)N/N=C\c2ccc(-c3cccc(C(=O)O)c3)o2)c(C)c1	-8.4	-4.6	5.3*	-5.7	-2.8	-14.3	3.7
CS(=O)(=O)c1ccc2nc(NC(=O)c3ccc(NS(=O)(=O)c4cccc([N+](=O)[O-])c4)cc3)sc2c1	6.7	-1.8	5.3*	-2.2	-1.4	0.2	5.3*
CCOC(=O)c1cnc(/N=C/N(C)C)s1	-12.0	-1.2	5.0*	-4.9	0.0	-7.4	3.6
CCc1cc2c(nc1CC)CCCN2S(=O)(=O)c1c(C)noc1C	/	/	0.6	/	/	/	/
CC1(C(=O)NS(=O)(=O)Cc2ccccc2)CCN1C(=O)Cc1cc(F)ccc1F (stereo unspecified)	/	/	0.7	-0.3	/	/	/
CCOC(=O)C1=CNS(=O)(=O)NC1c1ccc(C[C@H](NC(=O)CNC(=O)CCc2ccccc2)C(N)=O)cc1 (stereo partly specified)	-4.2	/	1.0	-4.5	/	-1.6	/
COC(=O)C1=C(C)N(Cc2cccc(C(F)(F)F)c2)C(=NCc2ccc(C(F)(F)F)cc2)NC1c1cccc(C(F)(F)F)c1 (stereo unspecified)	/	/	-1.7	/	/	/	/
C[C@@H]1CNCCN1c1ccc(N2CCN(Cc3ccccc3)[C@@H](C)C2)c(C#N)c1	/	/	-0.4	/	/	/	/
Cc1ccc2nc(-c3ccc(SCC(=O)O)nc3)[nH]c2c1	4.2	-2.7	8.9*	-12.7	-0.6	-10.8	4.7*
COc1ccc(/C=N/Nc2nc(C)nc(N)n2)cc1	-13.8	-3.3	4.7*	-4.2	-2.7	-0.7	3.3
COc1ccc(Nc2nc(C)cc(C)c2C#N)cc1	-5.7	-3.2	0.6	-11.6	-2.4	-14.3	/
C=CCN1C(=O)C(CC(=O)O)S/C1=N/N=C/c1ccc(N(CC)CC)cc1 (stereo unspecified)	-1.6	/	5.0*	-3.0	/	-8.4	3.0
O=C(O)c1cccc(-c2ccc(/C=N/NC(=O)C3COc4ccccc4O3)o2)c1 (stereo unspecified)	-8.6	-3.0	4.7*	-10.0	-3.1	-15.5	2.8
